# Results: article PMC3277286 (Journal of Medicinal Chemistry, 2012)
# Key:
# human ΔF508-CFTR [1] = molecular target: T1, human ΔF508-CFTR (Homo sapiens, UniProt P13569, DEL508-508); assay type: cell-based; details: summary in text of corrector and potentiator assays in ΔF508-CFTR FRT cells
# How it was run: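 FRT cells coexpressing human ΔF508-CFTR and YFP-H148Q/I152L were grown 18–24 h at 37 °C, then rescued 18–24 h at 27 °C. After a PBS wash, they got 20 μM forskolin with test compound (0–50 μM final, eight concentrations) for 10 min. I⁻ influx was recorded over 2 s baseline plus 12 s after iodide addition, rate by exponential regression. Controls were DMSO and genistein. Runs were in triplicate; EC50/Vmax came from a 4-parameter logistic fit.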
# human ΔF508-CFTR [2] = molecular target: T1, human ΔF508-CFTR; experiment: ΔF508-CFTR corrector activity, fluorescence plate-reader iodide influx assay; assay type: cell-based; details: summary in text of corrector and potentiator assays in ΔF508-CFTR FRT cells
# How it was run: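 FRT cells stably coexpressing human ΔF508-CFTR and YFP-H148Q/I152L were grown 24 h at 37 °C, then given test compound for 16–20 h at eight concentrations (maximum 25 μM). After a PBS wash, they got 20 μM forskolin plus 50 μM genistein for 20 min. Iodide influx was read as YFP quenching after Cl-to-I replacement (137 mM), fitted exponentially. Runs were in triplicate; EC50/Vmax came from a 4-parameter logistic fit.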
Activity class from function studies (potentiator) (human ΔF508-CFTR [1]),Activity class from function studies (corrector / dual) (human ΔF508-CFTR [2]),SMILES
potentiator-only activity,–,"Cc1cc(C)c2cc(C#N)c(NCCNC(=O)c3ccccn3)nc2c1 [CoPo 16, N-(2-((3-Cyano-5,7-dimethylquinolin-2-yl)amino)ethyl)picolinamide]"
potentiator-only activity,–,"Cc1cc(C)c2cc(C#N)c(NCCNC(=O)c3ccccc3)nc2c1 [CoPo 19, N-(2-((3-Cyano-5,7-dimethylquinolin-2-yl)amino)ethyl)benzamide]"
–,corrector-only activity,"Cc1cc(C)c2cc(C#N)c(NCCNC(=O)c3cnccn3)nc2c1 [CoPo 22, N-(2-((3-Cyano-5,7-dimethylquinolin-2-yl)amino)ethyl)pyrazine-2-carboxamide]"
potentiator-only activity,–,"COc1ccccc1C(=O)NCCCNc1nc2cc(C)cc(C)c2cc1C#N [CoPo 31, N-(3-(3-Cyano-5,7-dimethylquinolin-2-ylamino)propyl)-2-methoxybenzamide]"
potentiator-only activity,–,"Cc1cc(C)c2cc(C#N)c(NCCCNC(=O)c3ccccn3)nc2c1 [CoPo 34, N-(3-(3-Cyano-5,7-dimethylquinolin-2-ylamino)propyl)picolinamide]"
